Laboratory results as given in ChEMBL document CHEMBL3407378, “Design, synthesis and biological evaluation of novel 7-alkylamino substituted benzo[a]phenazin derivatives as dual topoisomerase I/II inhibitors” (Eur J Med Chem, 2015).
Calls of active or inactive are those of the source. The rule behind the calls is not given here.

Key:
HeLa = assay: Cytotoxicity against human HeLa cells after 48 hrs by MTT assay; assay type: functional, cell-based
Method in brief: (§1)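 Cells seeded 1 × 10^4 per well and incubated overnight, then given compound at 0–50 µM for 48 h. MTT added (20 µL of 5 mg/mL stock) for 4 h at 37 °C; formazan dissolved in DMSO, absorbance read at 570 nm. Triplicates; IC50 from mean OD versus concentration curves.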

K562 = assay: Cytotoxicity against human K562 cells after 48 hrs by MTT assay; assay type: functional, cell-based; conditions: K562, 48 h; method in brief: as §1
[1] = Cytotoxicity against human HL60 cells after 48 hrs by MTT assay; assay type: functional, cell-based; conditions: HL-60, 48 h; method in brief: as §1
A549 = assay: Cytotoxicity against human A549 cells after 48 hrs by MTT assay; assay type: functional, cell-based; conditions: A549, 48 h; method in brief: as §1
[2] = target: T1, DNA topoisomerase 1 (Homo sapiens) (UniProt P11387); assay: Inhibition of Topo 1 (unknown origin)-mediated relaxation of supercoiled pBR322 plasmid at 25 uM after 30 mins by agarose gel electrophoresis
T1 sequence (whole entry): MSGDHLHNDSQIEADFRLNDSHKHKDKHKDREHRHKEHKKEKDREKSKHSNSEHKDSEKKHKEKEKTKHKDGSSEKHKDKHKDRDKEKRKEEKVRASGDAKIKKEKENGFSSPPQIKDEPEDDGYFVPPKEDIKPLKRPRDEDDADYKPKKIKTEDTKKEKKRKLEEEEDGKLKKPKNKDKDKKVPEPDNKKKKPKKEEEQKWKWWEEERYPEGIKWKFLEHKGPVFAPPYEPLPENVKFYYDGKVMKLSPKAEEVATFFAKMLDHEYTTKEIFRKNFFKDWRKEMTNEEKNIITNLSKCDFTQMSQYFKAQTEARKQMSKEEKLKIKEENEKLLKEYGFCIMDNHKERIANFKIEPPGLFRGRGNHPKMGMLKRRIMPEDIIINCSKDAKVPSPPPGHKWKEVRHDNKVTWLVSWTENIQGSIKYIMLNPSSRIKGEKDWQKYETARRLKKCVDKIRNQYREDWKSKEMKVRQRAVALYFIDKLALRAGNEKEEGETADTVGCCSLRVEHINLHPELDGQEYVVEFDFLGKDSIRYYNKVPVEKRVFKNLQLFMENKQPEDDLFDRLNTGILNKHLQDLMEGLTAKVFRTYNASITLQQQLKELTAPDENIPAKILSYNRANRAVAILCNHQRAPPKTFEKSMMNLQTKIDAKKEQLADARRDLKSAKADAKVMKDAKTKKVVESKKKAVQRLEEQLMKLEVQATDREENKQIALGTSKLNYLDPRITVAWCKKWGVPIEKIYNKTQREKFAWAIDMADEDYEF
Method in brief: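 Topo I with supercoiled pBR322 and compound, 30 min at 37 °C. Stopped with SDS/bromophenol blue/glycerol dye; run on 1% agarose gel in TAE for 1 h and stained with Gel Red.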

[3] = target: DNA topoisomerase 2-alpha (Homo sapiens) (UniProt P11388); assay: Inhibition of human Topo 2-mediated relaxation of supercoiled pBR322 plasmid at 25 uM after 30 mins by agarose gel electrophoresis
DNA topoisomerase 2-alpha (Homo sapiens), sequence (P11388 whole entry): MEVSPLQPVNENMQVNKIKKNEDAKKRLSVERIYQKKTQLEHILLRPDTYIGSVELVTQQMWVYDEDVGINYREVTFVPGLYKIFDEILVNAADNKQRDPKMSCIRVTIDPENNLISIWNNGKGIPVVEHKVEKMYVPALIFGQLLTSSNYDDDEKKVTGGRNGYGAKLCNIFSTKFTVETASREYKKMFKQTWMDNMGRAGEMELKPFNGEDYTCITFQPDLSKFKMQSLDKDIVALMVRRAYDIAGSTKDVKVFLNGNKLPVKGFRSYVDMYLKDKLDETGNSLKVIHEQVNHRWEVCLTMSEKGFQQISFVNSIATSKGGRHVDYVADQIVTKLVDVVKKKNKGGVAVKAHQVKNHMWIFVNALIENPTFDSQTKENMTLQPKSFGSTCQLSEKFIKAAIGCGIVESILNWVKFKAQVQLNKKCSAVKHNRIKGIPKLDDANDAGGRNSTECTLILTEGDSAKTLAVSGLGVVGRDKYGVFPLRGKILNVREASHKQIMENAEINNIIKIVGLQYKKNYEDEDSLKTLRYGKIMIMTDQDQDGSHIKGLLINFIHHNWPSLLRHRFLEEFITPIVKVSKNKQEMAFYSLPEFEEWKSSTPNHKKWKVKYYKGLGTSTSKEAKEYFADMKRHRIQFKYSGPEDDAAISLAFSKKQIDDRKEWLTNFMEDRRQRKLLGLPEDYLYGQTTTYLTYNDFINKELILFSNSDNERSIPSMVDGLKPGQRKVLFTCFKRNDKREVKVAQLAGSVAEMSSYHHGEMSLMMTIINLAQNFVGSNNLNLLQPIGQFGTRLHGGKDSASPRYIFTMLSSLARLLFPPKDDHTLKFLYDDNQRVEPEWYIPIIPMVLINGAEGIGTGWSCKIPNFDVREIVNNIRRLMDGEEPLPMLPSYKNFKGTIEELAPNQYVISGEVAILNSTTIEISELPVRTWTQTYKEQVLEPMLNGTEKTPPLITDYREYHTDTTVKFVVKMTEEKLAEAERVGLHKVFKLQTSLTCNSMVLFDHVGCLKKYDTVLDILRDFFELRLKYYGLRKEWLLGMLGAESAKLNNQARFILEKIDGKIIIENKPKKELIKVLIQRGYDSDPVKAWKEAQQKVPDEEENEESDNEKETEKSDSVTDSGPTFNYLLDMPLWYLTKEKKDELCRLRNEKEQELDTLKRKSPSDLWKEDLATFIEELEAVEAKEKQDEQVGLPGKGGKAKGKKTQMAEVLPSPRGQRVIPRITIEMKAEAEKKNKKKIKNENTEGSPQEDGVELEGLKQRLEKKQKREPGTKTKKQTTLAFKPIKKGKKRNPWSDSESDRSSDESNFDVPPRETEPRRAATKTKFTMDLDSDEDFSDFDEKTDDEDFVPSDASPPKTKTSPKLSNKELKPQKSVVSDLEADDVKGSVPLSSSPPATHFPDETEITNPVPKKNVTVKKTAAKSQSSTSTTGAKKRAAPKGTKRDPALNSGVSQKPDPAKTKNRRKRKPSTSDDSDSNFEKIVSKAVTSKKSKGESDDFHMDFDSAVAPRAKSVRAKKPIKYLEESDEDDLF

[4] = target: DNA topoisomerase 2-alpha (Homo sapiens) (UniProt P11388); assay: Inhibition of human Topo 2-mediated relaxation of supercoiled pBR322 plasmid at 25 to 50 uM after 30 mins by agarose gel electrophoresis
[5] = target: T2, DNA topoisomerase (Bos taurus) (UniProt A0JN73); assay: Induction of calf thymus Topo 1-pBR322 DNA cleavage complex formation assessed as nicked DNA formation after 30 mins by agarose gel electrophoresis
T2 sequence (whole entry): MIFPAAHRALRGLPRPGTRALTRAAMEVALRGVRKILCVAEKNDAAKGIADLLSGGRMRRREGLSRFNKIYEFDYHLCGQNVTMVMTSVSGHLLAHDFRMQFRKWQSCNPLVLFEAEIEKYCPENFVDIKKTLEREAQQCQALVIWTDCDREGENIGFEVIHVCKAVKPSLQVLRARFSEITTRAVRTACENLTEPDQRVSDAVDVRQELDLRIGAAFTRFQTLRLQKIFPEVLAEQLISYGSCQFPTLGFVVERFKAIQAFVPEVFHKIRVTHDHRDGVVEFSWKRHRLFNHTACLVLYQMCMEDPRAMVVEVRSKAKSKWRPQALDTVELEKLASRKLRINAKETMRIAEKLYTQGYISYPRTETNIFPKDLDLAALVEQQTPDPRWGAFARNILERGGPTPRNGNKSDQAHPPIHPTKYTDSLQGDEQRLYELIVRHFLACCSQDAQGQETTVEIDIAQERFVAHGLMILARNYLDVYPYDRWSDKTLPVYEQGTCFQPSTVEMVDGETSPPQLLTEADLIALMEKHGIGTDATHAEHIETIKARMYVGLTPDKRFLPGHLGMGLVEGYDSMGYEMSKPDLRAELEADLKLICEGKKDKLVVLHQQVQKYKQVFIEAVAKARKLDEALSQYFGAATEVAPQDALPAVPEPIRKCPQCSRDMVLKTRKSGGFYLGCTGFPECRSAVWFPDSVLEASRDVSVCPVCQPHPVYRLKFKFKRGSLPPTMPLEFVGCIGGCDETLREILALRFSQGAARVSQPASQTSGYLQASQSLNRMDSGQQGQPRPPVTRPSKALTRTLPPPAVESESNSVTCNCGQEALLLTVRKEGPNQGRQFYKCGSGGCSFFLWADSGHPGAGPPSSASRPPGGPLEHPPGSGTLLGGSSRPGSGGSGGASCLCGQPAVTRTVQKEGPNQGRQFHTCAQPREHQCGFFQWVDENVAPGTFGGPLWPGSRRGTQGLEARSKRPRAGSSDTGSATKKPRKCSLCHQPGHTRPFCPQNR
Method in brief: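 Calf thymus Topo I (10 units) with 0.1 µg supercoiled pBR322 and 0.5–50 µM compound in Topo I buffer (pH 7.5) for […]. Complexes trapped with SDS then NaEDTA, followed by proteinase K for 30 min at 45 °C. Samples run on 1% agarose gel containing 0.5 µg/mL ethidium bromide. Nicked DNA quantified by optical density.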

[6] = target: T1, DNA topoisomerase 1 (Homo sapiens); assay: Induction of Topo 1-DNA cleavage complex formation in human HL60 cells after 1 hr by ICE assay; assay type: cell-based; conditions: HL-60
Method in brief: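 Mid-log phase HL-60 cells exposed to 2, 5 or 10 µM compound (DMSO vehicle 1.0% v/v) for 1 h, then lysed in DNAzol. DNA was ethanol-precipitated, redissolved and quantified. 2 µg DNA in 25 mM NaH2PO4 pH 6.5 was blotted onto nitrocellulose. Covalent Topo I was probed with rabbit anti-human Topo I (1:1000) and HRP secondary (1:3000), read by chemiluminescence.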

Compound	IC50 (HeLa) [µM]	IC50 (K562) [µM]	IC50 [1] [nM]	IC50 (A549) [µM]	Topo I relaxation inhibition (active/not active) [2]	Topo 2 inhibition (active/not active) [3]	Topo 2 inhibition (active/not active) [4]	Activity [5]	Activity [6]
CN1CCN(CCCn2c3cc(=O)c4ccccc4c-3nc3ccccc32)CC1	26.7	24	1220	23.6					
CCN(CC)CCCn1c2cc(=O)c3cc(OC)ccc3c-2nc2ccccc21	25.9	22	230	22.9	inactive				
CN(C)CCCn1c2cc(=O)c3ccccc3c-2nc2cccnc21	4.52	36.8	620	20.4	inactive	inactive			
COc1ccc2nc3c4ccccc4c(=O)cc-3n(CCCN(C)C)c2c1	5.51	5.53	180	30.5	Active				
O=c1cc2n(CCCN3CCOCC3)c3ccccc3nc-2c2ccccc12	> 50	25.2	1280	45.4					
O=c1cc2n(CCCN3CCCC3)c3ccccc3nc-2c2ccccc12	30.3	25.2	220	35.7					
CN(C)CCCn1c2cc(=O)c3ccccc3c-2nc2cc(Cl)ccc21	29.6	20.4	1080	38.4					
COc1ccc2c3nc4cc(Cl)ccc4n(CCCN(C)C)c-3cc(=O)c2c1	43	22.8	6430	31.5					
O=c1cc2n(CCCN3CCCCC3)c3ncccc3nc-2c2ccccc12	20.4	38.4	630	19.9	inactive	inactive			
CN(C)CCCn1c2cc(=O)c3ccccc3c-2nc2ccccc21	8.41	5.93	210	13.5	Active		Active		
COc1ccc2c3nc4ccccc4n(CCN(C)C)c-3cc(=O)c2c1	18.9	18.4	2850	38.5					
CC[C@@]1(O)C(=O)OCc2c1cc1n(c2=O)Cc2cc3ccccc3nc2-1 [CAMPTOTHECIN]	11.6	5.37	70	26.4				Dose-dependent effect	Dose-dependent effect
CCN(CC)CCCn1c2cc(=O)c3ccccc3c-2nc2ccccc21	44.5	24.8	1500	37.4					
COc1ccc2c(=O)cc3n(CCCN(C)C)c4ccccc4nc-3c2c1	29.9	7.13	220	33	Active	Active			
